Measurements collected from several papers.
pIC50: −log10 of the molar value.
Target: Cholinesterase (BCHE, Homo sapiens, UniProt P06276)
Read-out: enzyme activity
Action: inhibitor

C=CCn1c2cc(OC(=O)CCCCN3CCN(Cc4ccc(C(F)(F)F)cc4)CC3)ccc2c2ccnc(C)c21 — pIC50 (Ellman): 6.69
CC(=O)n1ccc(=O)[nH]c1=O — pIC50 (Ellman): 6.57
Clc1ccc(Nc2nc3ccccc3c3[nH]c(C4CCCCC4)nc23)cc1Cl — pIC50: 5.31
CC(C)c1ccccc1OP(=O)(Oc1ccccc1C(C)C)Oc1ccccc1C(C)C — IC50 (liver microsomes): > 20 µg/mL
C=CCn1c2cc(OC(=O)CCCCN3CCN(Cc4ccc(C)cc4)CC3)ccc2c2ccnc(C)c21 — pIC50 (Ellman): 6.24
Cc1ccccc1OP(=O)(Oc1ccccc1C)Oc1ccccc1C — pIC50: ~6.48
C[C@@H]1CCCN1CCCCOc1ccc2occc(=O)c2c1 — pIC50 (Ellman; pH 7.4): 4.31
Cn1ccc(=O)n(C)c1=O — pIC50 (Ellman): 6.26
C#CCN(C)c1nc(NCCCC2CCN(Cc3ccccc3)CC2)c(C#N)cc1C#N — pIC50 (Ellman): 5.77
O=c1[nH]cc(CO)c(=O)[nH]1 — pIC50 (Ellman): 6.35
C=CCn1c2cc(OC(=O)CCCCN3CCN(Cc4ccc(F)cc4)CC3)ccc2c2ccnc(C)c21 — pIC50 (Ellman): 6.23
O=c1[nH]cc(Br)c(=O)[nH]1 — pIC50 (Ellman): 6.53
CC(C)(C)c1ccccc1OP(=O)(Oc1ccccc1C(C)(C)C)Oc1ccccc1C(C)(C)C — IC50 (liver microsomes): > 20 µg/mL
